For 29 compounds, Kb, inhibition and Activity results are on record in ChEMBL document CHEMBL3992521, “Pyrimidinyl Biphenylureas: Identification of New Lead Compounds as Allosteric Modulators of the Cannabinoid Receptor CB1” (J Med Chem, 2017).

Test [1] has as its target Cannabinoid receptor 1 (Homo sapiens) (UniProt P21554). Nature of the test: Positive allosteric modulation of CB1 receptor (unknown origin) expressed in HEK293T cell membranes assessed as increase in [3H]CP55,940 binding by liquid scintillation counting method. An outline of the steps:
(§1)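 Membranes from HEK293T cells transiently expressing CB1 (harvested 24 h post-transfection) incubated with 0.5 nM [3H]CP55,940 and at least nine modulator concentrations (100 pM–100 µM) in TME buffer pH 7.4 with 0.2% fatty acid-free BSA; nonspecific binding with 1 µM unlabeled CP55,940; filtration. KB and cooperativity α from nonlinear regression; duplicate, ≥3 experiments, 95% confidence limits.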

The target is the same in test [2]. The test is described as follows: Allosteric modulation at CB1 receptor (unknown origin) expressed in HEK293T cell membranes assessed as inhibition of CP55,940 induced [35S]GTPgammaS binding after 1 hr by liquid scintillation counting method. It is filed as functional. An outline of the steps:
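HEK293T cells transiently transfected with CB1 (calcium phosphate), membranes harvested 24 h later; 7.5 µg membrane incubated 1 h at 30 °C with CP55,940 1 µM, 0.1 nM [35S]GTPγS, 5 µM GDP, 0.1% BSA in Tris-HCl pH 7.4/MgCl2/EGTA/NaCl buffer, varying modulator concentrations. Nonspecific binding with 10 µM unlabeled GTPγS; filtration. Expressed as % of CP55,940 signal; duplicate, ≥3 independent experiments.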

Test [3] shares this target. Nature of the test: Positive allosteric modulation of CB1 receptor (unknown origin) expressed in HEK293T cell membrane assessed as increase in beta-arrestin mediated ERK1/2 phosphorylation at 10 uM in presence of G-protein sensitive pertussis toxin incubated for 5 mins by Western blot method. It is filed as cell-based. The method in brief: (§2)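 CB1-transfected HEK293T cells carried control, β-arrestin 1 or β-arrestin 2 siRNA, or were pretreated 12 h at 37 °C with PTX 5 ng/mL. They were then washed and given allosteric modulator 10 μM alone for 5 min, with DMSO vehicle as control. ERK1/2 phosphorylation was read by Western blot of 13 µg lysate protein using phospho- and total p44/42 antibodies.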

Test [4] shares this target. Nature of the test: Positive allosteric modulation of CB1 receptor (unknown origin) expressed in HEK293T cell membrane assessed as ERK1/2 phosphorylation in presence of beta-arrestin1 siRNA at 10 uM incubated for 5 mins by Western blot method. It is filed as cell-based. The method in brief: as §2
For test [5] the target is unchanged. The test is described as follows: Positive allosteric modulation of CB1 receptor (unknown origin) expressed in HEK293T cell membranes assessed as increase in [3H]CP55,940 binding up to 32 uM by liquid scintillation counting method. The method in brief:
as §1

Calls of active or inactive are those of the source. The rule behind the calls is not given here.

Chain of Cannabinoid receptor 1 (Homo sapiens) (P21554 whole entry): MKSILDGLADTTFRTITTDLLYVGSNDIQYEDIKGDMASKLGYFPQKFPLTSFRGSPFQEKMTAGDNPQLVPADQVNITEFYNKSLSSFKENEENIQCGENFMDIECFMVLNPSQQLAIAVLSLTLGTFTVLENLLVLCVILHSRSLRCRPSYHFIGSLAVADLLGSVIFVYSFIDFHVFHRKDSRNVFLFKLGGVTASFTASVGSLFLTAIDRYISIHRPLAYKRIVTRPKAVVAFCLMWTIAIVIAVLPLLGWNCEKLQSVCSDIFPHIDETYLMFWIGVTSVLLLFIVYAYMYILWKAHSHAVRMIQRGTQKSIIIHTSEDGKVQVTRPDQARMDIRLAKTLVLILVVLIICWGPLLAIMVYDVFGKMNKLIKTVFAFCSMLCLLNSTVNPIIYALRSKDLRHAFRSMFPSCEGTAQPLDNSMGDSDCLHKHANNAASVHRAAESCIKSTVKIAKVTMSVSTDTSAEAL

With `CN(C)c1nccc(-c2cccc(NC(=O)Nc3ccc(F)cc3)c2)n1`, the Kb in test [1] is 1120 nM.

`N#Cc1ccc(NC(=O)Nc2cccc(-c3nccc(NC4CC4)n3)c2)cc1`: the Kb in test [1] was determined as 97.7 nM.

As to `CN(C)c1ccnc(-c2cccc(NC(=O)Nc3ccc(F)cc3)c2)n1`, the Kb in test [1] turned out to be 1220 nM.

For the compound `N#Cc1ccc(NC(=O)Nc2cccc(-c3ccnc(N4CCCC4)n3)c2)cc1`, in test [1], the Kb amounted to 168 nM. Also, the inhibition entry in test [2] was “Dose-dependent effect”. The result in test [3] and in test [4] was Active.

For `O=C(Nc1ccc(O)cc1)Nc1cccc(-c2nccc(N3CCCC3)n2)c1`, the outcome in test [1] and in test [5] was inactive.

For `O=C(Nc1ccc(Cl)cc1)Nc1cccc(-c2ccnc(N3CCCC3)n2)c1`, the Kb in test [1] turned out to be 227 nM. The inhibition entry in test [2] is “Dose-dependent effect”.

Turning to `CCN(CC)c1ccnc(-c2cccc(NC(=O)Nc3ccc(C#N)cc3)c2)n1`, the Kb in test [1] amounted to 69.6 nM. Further, the inhibition result in test [2] is “Dose-dependent effect”.

Take `CN(C)c1nccc(-c2cccc(NC(=O)Nc3cccc(F)c3)c2)n1`: the Kb in test [1] worked out at 967 nM.

With `CCN(C)c1ccnc(-c2cccc(NC(=O)Nc3ccc(C#N)cc3)c2)n1`, the Kb in test [1] was found to be 207 nM.

Take `N#Cc1ccc(NC(=O)Nc2cccc(-c3nccc(N4CCC4)n3)c2)cc1`: the Kb in test [1] was 211 nM.

As for `N#Cc1cccc(NC(=O)Nc2cccc(-c3nccc(N4CCCC4)n3)c2)c1`, in test [1], the Kb came to 1980 nM.

As for `O=C(Nc1ccc(F)cc1)Nc1cccc(-c2ccnc(N3CCCC3)n2)c1`, the Kb in test [1] stood at 196 nM.

For `N#Cc1ccc(NC(=O)Nc2cccc(-c3nccc(N4CCCCC4)n3)c2)cc1`, the Kb in test [1] is 66.4 nM.

As for `CN(C)c1ccnc(-c2cccc(NC(=O)Nc3cccc(F)c3)c2)n1`, the Kb in test [1] came out at 670 nM.

Take `COc1ccc(NC(=O)Nc2cccc(-c3nccc(N4CCCC4)n3)c2)cc1`: the Kb in test [1] worked out at 1830 nM.

Consider `CN(C)c1ccnc(-c2cccc(NC(=O)Nc3ccc(C(F)(F)F)cc3)c2)n1`, for which, in test [1], the Kb came to 144 nM.

Take `CC(=O)c1ccc(NC(=O)Nc2cccc(-c3nccc(N4CCCC4)n3)c2)cc1`: the Kb in test [1] is 2110 nM.

As for `N#Cc1ccc(NC(=O)Nc2cccc(-c3nccc(N4CCCC4)n3)c2)cc1`, the Kb in test [1] is 49.1 nM. In addition, the inhibition entry in test [2] is “Dose-dependent effect”. The outcome in test [3] and in test [4] was Active.

On to `O=C(Nc1ccc(C(=O)O)cc1)Nc1cccc(-c2nccc(N3CCCC3)n2)c1`, for which the outcome in test [1] and in test [5] was inactive.

Regarding `CN(C)c1ccnc(-c2cccc(NC(=O)Nc3ccc(C#N)cc3)c2)n1`, the Kb in test [1] was found to be 313 nM.

On to `CN(C)c1nccc(-c2cccc(NC(=O)Nc3ccc(I)cc3)c2)n1`, for which the Kb in test [1] was determined as 965 nM.

Regarding `O=C(Nc1ccc(Br)cc1)Nc1cccc(-c2nccc(N3CCCC3)n2)c1`, the Kb in test [1] worked out at 102 nM.

Take `O=C(Nc1ccc(Cl)cc1)Nc1cccc(-c2cccc(N3CCCC3)n2)c1`: in test [2], the inhibition entry was “Dose-dependent effect”. The outcome in test [4] was Active.

As for `CN(C)c1ccnc(-c2cccc(NC(=O)Nc3ccc(I)cc3)c2)n1`, the Kb in test [1] stood at 997 nM.

Take `O=C(Nc1ccc(Br)cc1)Nc1cccc(-c2ccnc(N3CCCC3)n2)c1`: the Kb in test [1] came to 395 nM.

Regarding `CN(C)c1nccc(-c2cccc(NC(=O)Nc3ccc(C#N)cc3)c2)n1`, the Kb in test [1] was determined as 417 nM.

With `O=C(Nc1ccc(F)cc1)Nc1cccc(-c2nccc(N3CCCC3)n2)c1`, in test [1], the Kb worked out at 223 nM.

Turning to `O=C(Nc1ccc(Cl)cc1)Nc1cccc(-c2nccc(N3CCCC3)n2)c1`, the Kb in test [1] was 264 nM. In test [2], the inhibition result was “Dose-dependent effect”.

As for `CCOC(=O)c1ccc(NC(=O)Nc2cccc(-c3nccc(N4CCCC4)n3)c2)cc1`, in test [1], the Kb was 463 nM.
